Results published in ChEMBL document CHEMBL1156597, “Structure-activity relationship of kahalalide F synthetic analogues” (J Med Chem, 2008).

Tests used:
[1] = Cytotoxicity against human IGROV cells after 48 hrs by SRB assay; format: functional; details: for CC50: read-out: LC50 (the source's name)
Method in brief: (§1)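 Cells grown in RPMI 1640 with 10% FBS and penicillin/streptomycin at 37 °C and 5% CO₂, trypsinized, then seeded at 5 × 10³/well. After 18 h drug-free attachment, samples in DMSO/EtOH/PBS (0.5:0.5:99) were added for 48 h continuous exposure. Cells were fixed with cold TCA (1 h, 4 °C) and stained with SRB (10 min). Tris-solubilized stain read at 490 nm. Triplicate wells, mean ± SD; GI₅₀ derived.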

HeLa = assay: Cytotoxicity against human HeLa cells after 48 hrs by SRB assay; format: functional; details: for CC50: read-out: LC50 (the source's name); method in brief: as §1
LoVo [2] = assay: Cytotoxicity against human doxorubicin resistant LoVo cells after 48 hrs by SRB assay; format: functional; details: for CC50: read-out: LC50 (the source's name); method in brief: as §1
[3] = Cytotoxicity against human HeLa-APL cells after 48 hrs by SRB assay; format: functional; method in brief: as §1
PANC-1 = assay: Cytotoxicity against human PANC1 cells after 48 hrs by SRB assay; format: functional; details: PANC-1, 48 h; for CC50: read-out: LC50 (the source's name); method in brief: as §1
SK-MEL-28 = assay: Cytotoxicity against human SK-MEL-28 cells after 48 hrs by SRB assay; format: functional, cell-based; details: Homo sapiens, SK-MEL-28, 48 h; for CC50: read-out: LC50 (the source's name); method in brief: as §1
LNCaP = assay: Cytotoxicity against human LNcaP cells after 48 hrs by SRB assay; format: functional; details: for CC50: read-out: LC50 (the source's name); method in brief: as §1
[4] = Cytotoxicity against human IGROV-ET cells after 48 hrs by SRB assay; format: functional; details: for CC50: read-out: LC50 (the source's name); method in brief: as §1
LoVo [5] = assay: Cytotoxicity against human LoVo cells after 48 hrs by SRB assay; format: functional; details: for CC50: read-out: LC50 (the source's name)
HT-29 = assay: Cytotoxicity against human HT29 cells after 48 hrs by SRB assay; format: functional, cell-based; details: Homo sapiens, HT-29, 48 h; for CC50: read-out: LC50 (the source's name); method in brief: as §1
K562 = assay: Cytotoxicity against human K562 cells after 48 hrs by SRB assay; format: functional; details: K562, 48 h; for CC50: read-out: LC50 (the source's name); method in brief: as §1
SK-BR-3 = assay: Cytotoxicity against human SKBR3 cells after 48 hrs by SRB assay; format: functional; details: SK-BR-3, 48 h; for CC50: read-out: LC50 (the source's name); method in brief: as §1
A549 = assay: Cytotoxicity against human A549 cells after 48 hrs by SRB assay; format: functional, cell-based; details: Homo sapiens, A549, 48 h; method in brief: as §1
DU-145 = assay: Cytotoxicity against human DU145 cells after 48 hrs by SRB assay; format: functional, cell-based; details: Homo sapiens, DU-145, 48 h; for CC50: read-out: LC50 (the source's name); method in brief: as §1

SMILES	GI50 ([1]; read-out: GI50) [nM]	CC50 [1] [nM]	CC50 (HeLa) [nM]	CC50 (LoVo [2]) [nM]	GI50 [3] [nM]	LC50 (concentration giving 50% net cell kill) [3] [nM]	TGI [3] [nM]	GI50 (PANC-1) [nM]	TGI (PANC-1) [nM]	CC50 (PANC-1) [nM]	GI50 (SK-MEL-28; read-out: GI50) [nM]	CC50 (SK-MEL-28) [nM]	CC50 (LNCaP) [nM]	CC50 [4] [nM]	CC50 (LoVo [5]) [nM]	CC50 (HT-29)	CC50 (K562) [nM]	CC50 (SK-BR-3) [nM]	LC50 (A549) [nM]	CC50 (DU-145) [nM]	other results
C/C=C1\NC(=O)[C@H](Cc2ccccc2)NC(=O)[C@@H](C(C)C)NC(=O)[C@@H]([C@H](C)CC)NC(=O)[C@H](NC(=O)[C@H](NC(=O)[C@H](CCCN)NC(=O)[C@H]2CCCN2C(=O)[C@H](NC(=O)[C@@H](NC(=O)[C@@H](NC(=O)[C@H](NC(=O)CC[C@@H](C)CC)C(C)C)[C@@H](C)OC(=O)C(F)(F)F)C(C)C)C(C)C)[C@H](C)CC)[C@H](C)OC(=O)[C@H](C(C)C)NC1=O	287	508	818	1400	499	892	745	1430	1660	1660	716	839	1400	468	310	271 nM	181	141	101	914	GI50 [1]: 345 nM; GI50 (HeLa): 294 nM; TGI (HeLa): 553 nM; GI50 (LoVo [2]): 189 nM; TGI (LoVo [2]): 222 nM; GI50 (SK-MEL-28): 772 nM; GI50 (LNCaP): 610 nM; TGI (LNCaP): 1020 nM; GI50 [4]: 191 nM; GI50 ([4]; read-out: GI50): 231 nM; GI50 (LoVo [5]): 212 nM; TGI (LoVo [5]): 257 nM; GI50 (HT-29): 241 nM; TGI (HT-29): 257 nM; TGI (SK-BR-3): 218 nM; GI50 (SK-BR-3; read-out: GI50): 203 nM; GI50 (A549): 882 nM; GI50 (A549; read-out: GI50): 7700 nM; GI50 (DU-145): 752 nM; GI50 (DU-145; read-out: GI50): 617 nM
C/C=C1\NC(=O)[C@H](Cc2ccccc2)NC(=O)[C@@H](C(C)C)NC(=O)[C@@H]([C@H](C)CC)NC(=O)[C@H](NC(=O)[C@H](NC(=O)[C@H](CCCN)NC(=O)[C@H]2CCCN2C(=O)[C@H](NC(=O)[C@H](CCC2CCCCC2)NC(=O)[C@@H](NC(=O)[C@H](NC(=O)CCCC(C)C)C(C)C)[C@@H](C)O)C(C)C)[C@H](C)CC)[C@H](C)OC(=O)[C@H](C(C)C)NC1=O	284	3870	829	1000	462	732	672	1040	1380	1700	329	626	1290	455	273	0.299 µg/mL	1850	230	437	709	TGI [1]: 2940 nM; GI50 (HeLa): 394 nM; TGI (HeLa): 628 nM; GI50 (LoVo [2]): 114 nM; TGI (LoVo [2]): 153 nM; GI50 (SK-MEL-28): 467 nM; GI50 (LNCaP): 639 nM; TGI (LNCaP): 909 nM; GI50 [4]: 380 nM; GI50 ([4]; read-out: GI50): 377 nM; GI50 (LoVo [5]): 240 nM; TGI (LoVo [5]): 256 nM; GI50 (HT-29): 235 nM; TGI (HT-29): 265 nM; TGI (SK-BR-3): 267 nM; GI50 (SK-BR-3; read-out: GI50): 234 nM; GI50 (A549): 233 nM; GI50 (A549; read-out: GI50): 186 nM; GI50 (DU-145): 507 nM; GI50 (DU-145; read-out: GI50): 350 nM
C/C=C1\NC(=O)[C@H](Cc2ccccc2)NC(=O)[C@@H](C(C)C)NC(=O)[C@@H]([C@H](C)CC)NC(=O)[C@H](NC(=O)[C@H](NC(=O)[C@H](CCCN)NC(=O)[C@H]2CCCN2C(=O)[C@H](NC(=O)[C@@H](NC(=O)[C@H](CC(C)C)NC(=O)[C@H](NC(=O)CCCC(C)C)C(C)C)C(C)C)C(C)C)[C@H](C)CC)[C@H](C)OC(=O)[C@H](C(C)C)NC1=O	637	489	983	256	1170	890	1020	1110	1280	1760	1270	1140	879	538	331	442 nM	1630	360	5280	944	GI50 [1]: 566 nM; GI50 (HeLa): 1060 nM; TGI (HeLa): 1020 nM; GI50 (LoVo [2]): 280 nM; TGI (LoVo [2]): 244 nM; TGI (SK-MEL-28): 1210 nM; GI50 (LNCaP): 1050 nM; TGI (LNCaP): 964 nM; GI50 [4]: 583 nM; GI50 ([4]; read-out: GI50): 754 nM; GI50 (LoVo [5]): 417 nM; TGI (LoVo [5]): 459 nM; GI50 (K562): 542 nM; TGI (K562): 926 nM; TGI (SK-BR-3): 466 nM; GI50 (SK-BR-3; read-out: GI50): 428 nM; GI50 (A549): 602 nM; GI50 (A549; read-out: GI50): 637 nM; GI50 (DU-145): 949 nM; GI50 (DU-145; read-out: GI50): 959 nM
C/C=C1\NC(=O)[C@H](Cc2ccccc2)NC(=O)[C@@H](C(C)C)NC(=O)[C@@H]([C@H](C)CC)NC(=O)[C@H](NC(=O)[C@H](NC(=O)[C@H](CCCN)NC(=O)[C@H]2CCCN2C(=O)[C@H](NC(=O)[C@@H](NC(=O)[C@@H](NC(=O)[C@H](NC(=O)CCCCCCCCCCCCCCC)C(C)C)[C@@H](C)O)C(C)C)C(C)C)[C@H](C)CC)[C@H](C)OC(=O)[C@H](C(C)C)NC1=O	191	62.2	151	258	326	513	479	203	1370	1300	138	110	107	79.1	286	72.7 nM	703	36	117	111	GI50 [1]: 92.6 nM; GI50 (LoVo [2]): 264 nM; TGI (LoVo [2]): 262 nM; GI50 (SK-MEL-28): 123 nM; GI50 (LNCaP): 129 nM; TGI (LNCaP): 118 nM; GI50 [4]: 140 nM; GI50 ([4]; read-out: GI50): 345 nM; GI50 (LoVo [5]): 300 nM; TGI (LoVo [5]): 293 nM; GI50 (K562): 124 nM; TGI (K562): 314 nM; GI50 (SK-BR-3): 39.8 nM; GI50 (SK-BR-3; read-out: GI50): 43.9 nM; GI50 (A549): 126 nM; GI50 (A549; read-out: GI50): 1370 nM; GI50 (DU-145): 126 nM; GI50 (DU-145; read-out: GI50): 145 nM
C/C=C1\NC(=O)[C@@H](Cc2ccccc2)NC(=O)[C@H](C(C)C)NC(=O)[C@H]([C@H](C)CC)NC(=O)[C@@H](NC(=O)[C@@H](NC(=O)[C@@H](CCCN)NC(=O)[C@@H]2CCCN2C(=O)[C@@H](NC(=O)[C@H](NC(=O)[C@H](NC(=O)[C@@H](NC(=O)CCCC(C)C)C(C)C)[C@@H](C)O)C(C)C)C(C)C)[C@H](C)CC)[C@H](C)OC(=O)[C@H](C(C)C)NC1=O	161000	72000	1910	4080	–	2360	–	–	–	8900	–	1770	4920	2130	5540	3790 nM	25300	1690	1920	10600	TGI [1]: 134000 nM; GI50 (K562): 2530 nM; TGI (K562): 10500 nM
C/C=C1\NC(=O)[C@H](Cc2ccccc2)NC(=O)[C@@H](C(C)C)NC(=O)[C@@H]([C@H](C)CC)NC(=O)[C@H](NC(=O)[C@H](NC(=O)[C@H](CCCN)NC(=O)[C@H]2CCCN2C(=O)[C@H](NC(=O)[C@H](Cc2ccccc2)NC(=O)[C@@H](NC(=O)[C@H](NC(=O)CCCC(C)C)C(C)C)[C@@H](C)O)C(C)C)[C@H](C)CC)[C@H](C)OC(=O)[C@H](C(C)C)NC1=O	337	343	607	–	816	768	795	2540	3530	2450	730	760	1030	262	333	69.5 nM	1380	260	960	785	GI50 [1]: 250 nM; GI50 (HeLa): 432 nM; TGI (HeLa): 542 nM; GI50 (SK-MEL-28): 739 nM; GI50 (LNCaP): 857 nM; TGI (LNCaP): 941 nM; GI50 [4]: 184 nM; GI50 ([4]; read-out: GI50): 194 nM; GI50 (LoVo [5]): 290 nM; TGI (LoVo [5]): 310 nM; GI50 (K562): 1740 nM; TGI (K562): 1560 nM; TGI (SK-BR-3): 323 nM; GI50 (SK-BR-3; read-out: GI50): 325 nM; GI50 (A549): 875 nM; GI50 (A549; read-out: GI50): 722 nM; GI50 (DU-145): 752 nM; GI50 (DU-145; read-out: GI50): 612 nM
